Results from ChEMBL document CHEMBL5634186, “Structure-Activity Relationship Study of Biselyngbyolide B Reveals Mitochondrial Fission-Induced Cytotoxicity in Cancer” (ACS Med Chem Lett, 2024).
Activity calls are given as the source filed them. The calls are words filed in the database; no cut-off is given here.

Experiments:
[1] = Cytotoxicity against HEK293 cells assessed as reduction in cell viability incubated for 16 hrs by MTT assay; type: toxicity, cell-based; conditions: human
HCT-116 [2] = experiment: Anticancer activity against human HCT-116 cells assessed as inhibition of cell viability incubated for 16 hrs by MTT assay; type: functional, cell-based; conditions: HCT-116, 16 h
HCT-116 [3] = experiment: Induction of ROS generation in mitochondria of human HCT-116 cells assessed as number of dead cells at 1 uM preincubated with MitoTEMPO for 1 hr followed by compound addition and measured after 16 hrs by Calcein-AM/EthD-1 staining based confocal microscope analysis; type: functional, cell-based
How it was run: (§1)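 HCT116 cells pretreated 1 h with 10 μM MitoTEMPO, then compound 1 μM for 16 h. Mitochondrial superoxide by MitoSOX Red confocal imaging, intensity quantified; cytotoxicity by LIVE/DEAD kit (Calcein-AM live, EthD-1 dead), percentage dead cells quantified.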

HCT-116 [4] = experiment: Induction of apoptosis in human HCT-116 cells assessed as number of dead cells at 1 uM preincubated with selonsertib for 1 hr followed by compound addition and measured after 16 hrs by Calcein-AM/EthD-1 staining based confocal microscope analysis; type: functional, cell-based
HCT-116 [5] = experiment: Induction of mitochondrial membrane potential loss in human HCT-116 cells incubated for 16 hrs by mitotracker red staining based confocal microscope analysis; type: functional, cell-based; conditions: dose 0.5-1 µM
How it was run: (§2)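 HCT116 cells treated 16 h with compound (0.5 or 1 μM where dosed); stained 30 min with MitoTracker Deep Red FM (membrane potential) or CellROX Red FM (ROS); confocal imaging; mean fluorescence intensity quantified from five fields.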

HCT-116 [6] = experiment: Induction of mitochondrial fission in human HCT-116 cells assessed as decrease in DRP1 phosphorylation at S637 at 1 uM preincubated with NAC for 1 hr followed by compound addition and measured after 16 hrs by immunoblotting analysis; type: functional, cell-based
How it was run: (§3)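 Immunoblot of p-DRP1 S616 and p-DRP1 S637 in HCT116 cells pretreated 1 h with or without 5 mM NAC, then 1 μM compound 16 h.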

HCT-116 [7] = experiment: Induction of apoptosis in human HCT-116 cells assessed as decrease in cleavage of caspase 3 at 1 uM pretreated with NAC for 1 hr followed by compound addition and measured after 16 hrs by immunoblotting analysis; type: functional, cell-based
How it was run: (§4)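 HCT116 cells pretreated 1 h with 5 mM NAC, then 1 μM compound 16 h; immunoblot for cleaved caspase 3 and PARP1, β-actin loading control.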

HCT-116 [8] = experiment: Induction of ROS production in human HCT-116 cells assessed as deterioration of mitochondrial length and area at 1 uM incubated for 16 hrs in presence of CellLight Mitochondria-GFP by confocal microscopy analysis; type: functional, cell-based
How it was run: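 HCT116 cells transfected with CellLight Mitochondria-GFP, treated 1 μM for 16 h; confocal images quantified for mitochondrial length and area.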

HCT-116 [9] = experiment: Induction of apoptosis in human HCT-116 cells assessed as decrease in cleavage of caspase 3 at 1 uM preincubated for 16 hrs followed by Mdivi1 addition and measured after 8 hrs by immunoblotting analysis; type: functional, cell-based
How it was run: (§5)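 HCT116 cells treated 1 μM for 16 h, post-treated with 25 μM Mdivi-1 for 8 h; immunoblot for cleaved caspase 3 and PARP1, β-actin loading control.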

HCT-116 [10] = experiment: Induction of ROS generation in mitochondria of human HCT-116 cells at 1 uM preincubated with MitoTEMPO for 1 hr followed by compound addition and measured after 16 hrs by MitoSOX Red staining based confocal microscope analysis; type: functional, cell-based; how it was run: as §1
HCT-116 [11] = experiment: Induction of mitochondrial fission in human HCT-116 cells assessed as decrease in DRP1 phosphorylation at S637 at 0.5 to 1 uM by immunoblotting analysis; type: functional, cell-based; conditions: dose 0.5-1 µM, time 8-24 hrs, TDE = time-dependent effect
How it was run: (§6)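 Immunoblot in HCT116 cells: p-DRP1 S616, p-DRP1 S637, DRP1, Mitofusin1, Mitofusin2 and MFF over time (0, 8, 16, 24 h); p-DRP1 S616, S637, DRP1, Mitofusin1 and OPA at 0.5 and 1 μM. β-Actin loading control.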

HCT-116 [12] = experiment: Induction of apoptosis in human HCT-116 cells assessed as increase in JNK1 phosphorylation at 1 uM preincubated with selonsertib for 1 hr followed by compound addition and measured after 16 hrs by immunoblotting analysis; type: functional, cell-based
How it was run: (§7)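 Immunoblot of p-JNK, p-p38 and p38 in HCT116 cells pretreated 1 h with or without 50 μM selonsertib before compound treatment; β-actin loading control.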

HCT-116 [13] = experiment: Induction of mitochondrial fusion in human HCT-116 cells assessed as change in MFF level at 0.5 to 1 uM incubated for 8 to 24 hrs by immunoblotting analysis; type: functional, cell-based; conditions: dose 0.5-1 µM, time 8-24 hrs; how it was run: as §6
HCT-116 [14] = experiment: Induction of mitochondrial fission in human HCT-116 cells assessed as appearance of mitochondrial puncta at 1 uM incubated for 14 hrs by Mitotracker Red staining based time-lapse microscopy analysis; type: functional, cell-based
How it was run: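 Time-lapse microscopy with MitoTracker Red over 14 h of treatment in HCT116 cells; size of mitochondrial puncta measured as fission read-out.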

HCT-116 [15] = experiment: Induction of apoptosis in human HCT-116 cells assessed as increase in JNK phosphorylation at 1 uM incubated for 16 hrs by immunoblotting analysis; type: functional, cell-based
How it was run: (§8)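 Immunoblot of p-JNK, JNK, p-p38 and p38 in HCT116 cells after 1 μM compound for 16 h; β-actin loading control.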

HCT-116 [16] = experiment: Induction of ROS generation in mitochondria of human HCT-116 cells transfected with mito-GFP at 1 uM incubated for 16 hrs by CellROX Red staining based confocal microscope analysis; type: functional, cell-based
How it was run: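 HCT116 cells transfected with CellLight Mitochondria-GFP, treated 1 μM for 16 h, stained with CellROX Red FM 30 min; confocal imaging; colocalization of GFP and CellROX Red intensities quantified.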

HCT-116 [17] = experiment: Induction of mitochondrial fusion in human HCT-116 cells assessed as change in Mitofusin level at 0.5 to 1 uM incubated for 8 to 24 hrs by immunoblotting analysis; type: functional, cell-based; conditions: dose 0.5-1 µM, time 8-24 hrs; how it was run: as §6
HCT-116 [18] = experiment: Induction of apoptosis in human HCT-116 cells assessed as increase in JNK1 phosphorylation at 1 uM preincubated with NAC for 1 hr followed by compound addition and measured after 16 hrs by immunoblotting analysis; type: functional, cell-based
How it was run: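 Immunoblot of p-JNK and JNK in HCT116 cells pretreated 1 h with or without 5 mM NAC before compound treatment; β-actin loading control.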

HCT-116 [19] = experiment: Induction of mitochondrial membrane potential loss in human HCT-116 cells at 1 uM preincubated for 16 hrs followed by Mdivi1 addition and measured after 8 hrs by MitoTracker Deep Red staining based confocal microscopy analysis; type: functional, cell-based
How it was run: (§9)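 HCT116 cells treated 1 μM for 16 h; DRP1 inhibited with 25 μM Mdivi-1 for 8 h. Staining 30 min with CellROX Red FM, MitoTracker Deep Red FM and LIVE/DEAD reagents; confocal imaging; mean fluorescence intensity from five fields.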

HCT-116 [20] = experiment: Induction of apoptosis in human HCT-116 cells assessed as decrease in cleavage of PARP at 1 uM pretreated with NAC for 1 hr followed by compound addition and measured after 16 hrs by immunoblotting analysis; type: functional, cell-based; how it was run: as §4
HCT-116 [21] = experiment: Induction of apoptosis in human HCT-116 cells assessed as number of dead cells at 1 uM preincubated for 16 hrs followed by Mdivi1 addition and measured after 8 hrs by Calcein-AM/EthD-1 staining based confocal microscope analysis; type: functional, cell-based; how it was run: as §9
HCT-116 [22] = experiment: Induction of mitochondrial fission in human HCT-116 cells assessed as increase in DRP1 phosphorylation at S616 at 0.5 to 1 uM by immunoblotting analysis; type: functional, cell-based; conditions: dose 0.5-1 µM, time 8-24 hrs, TDE = time-dependent effect; how it was run: as §6
HCT-116 [23] = experiment: Induction of mitochondrial fission in human HCT-116 cells assessed as increase in DRP1 phosphorylation at S616 after 8 to 24 hrs by immunoblotting analysis; type: functional, cell-based; conditions: dose 0.5-1 µM, time 8-24 hrs; how it was run: as §6
HCT-116 [24] = experiment: Induction of apoptosis in human HCT-116 cells assessed as increase in p-38 phosphorylation at 1 uM preincubated with selonsertib for 1 hr followed by compound addition and measured after 16 hrs by immunoblotting analysis; type: functional, cell-based; how it was run: as §7
HCT-116 [25] = experiment: Induction of ROS generation in human HCT-116 cells at 1 uM preincubated for 16 hrs followed by Mdivi1 addition for 8 hrs by CellROX Red staining based confocal microscopy analysis; type: functional, cell-based
HCT-116 [26] = experiment: Induction of mitochondrial fission in human HCT-116 cells assessed as decrease in DRP1 phosphorylation at S637 after 8 to 24 hrs by immunoblotting analysis; type: functional, cell-based; conditions: dose 0.5-1 µM, time 8-24 hrs; how it was run: as §6
HCT-116 [27] = experiment: Induction of ROS production in human HCT-116 cells assessed as altered mitochondrial architecture at 1 uM pretreated with NAC for 1 hr followed by compound addition and measured after 16 hrs by MitoTracker Deep Red staining based confocal microscopy analysis; type: functional, cell-based
How it was run: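 HCT116 cells pretreated 1 h with or without 5 mM NAC, then 1 μM compound 16 h; MitoTracker Deep Red FM staining 30 min; confocal imaging of mitochondrial morphology with quantification.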

HCT-116 [28] = experiment: Induction of mitochondrial fusion in human HCT-116 cells assessed as change in OPA1 level at 0.5 to 1 uM incubated for 8 to 24 hrs by immunoblotting analysis; type: functional, cell-based; conditions: dose 0.5-1 µM, time 8-24 hrs; how it was run: as §6
HCT-116 [29] = experiment: Induction of apoptosis in human HCT-116 cells assessed as decrease in cleavage of PARP at 1 uM preincubated for 16 hrs followed by Mdivi1 addition and measured after 8 hrs by immunoblotting analysis; type: functional, cell-based; how it was run: as §5
HCT-116 [30] = experiment: Induction of ROS generation in human HCT-116 cells incubated for 16 hrs by CellROX Red staining based confocal microscope analysis; type: functional, cell-based; conditions: dose 0.5-1 µM; how it was run: as §2
HCT-116 [31] = experiment: Induction of mitochondrial fission in human HCT-116 cells assessed as increase in DRP1 phosphorylation at S616 at 1 uM preincubated with NAC for 1 hr followed by compound addition and measured after 16 hrs by immunoblotting analysis; type: functional, cell-based; how it was run: as §3
HCT-116 [32] = experiment: Induction of apoptosis in human HCT-116 cells assessed as increase in p-38 phosphorylation at 1 uM incubated for 16 hrs by immunoblotting analysis; type: functional, cell-based; how it was run: as §8

C/C=C/C/C(C)=C\[C@H]1C/C=C/C=C/CC/C=C(\C)[C@@H](OC)C/C=C/[C@@H](O)CC(=O)O1
IC50 at 16 h [1]: 12.5 µM
IC50 (HCT-116 [2]): 6.8 µM

C/C=C/C/C(C)=C\[C@H]1C/C=C/C=C/C[C@H](C)/C=C(\C)[C@@H](OC)C/C=C/[C@@H](O)CC(=O)O1
IC50 at 16 h [1]: 20.6 µM
IC50 (HCT-116 [2]): 3.2 µM

C/C=C/C/C(C)=C\[C@H]1C/C=C/C=C/C[C@H](C)/C=C(\C)[C@@H](OC)CCC[C@@H](O)CC(=O)O1
Activity (HCT-116 [3]): inactive
Activity (HCT-116 [4]): inactive
Activity (HCT-116 [5]): Dose-Dependent Effect
Activity (HCT-116 [6]): inactive
Activity (HCT-116 [7]): Active
Activity (HCT-116 [8]): Active
IC50 at 16 h [1]: 23.7 µM
Activity (HCT-116 [9]): inactive
Activity (HCT-116 [10]): inactive
Activity (HCT-116 [11]): Tde
IC50 (HCT-116 [2]): 0.1 µM
Activity (HCT-116 [12]): inactive
Activity (HCT-116 [13]): inactive
Activity (HCT-116 [14]): Active
Activity (HCT-116 [15]): Active
Activity (HCT-116 [16]): Active
Activity (HCT-116 [17]): inactive
Activity (HCT-116 [18]): inactive
Activity (HCT-116 [19]): inactive
Activity (HCT-116 [20]): Active
Activity (HCT-116 [21]): inactive
Activity (HCT-116 [22]): Tde
Activity (HCT-116 [23]): Dose-Dependent Effect
Activity (HCT-116 [24]): inactive
Activity (HCT-116 [25]): inactive
Activity (HCT-116 [26]): Dose-Dependent Effect
Activity (HCT-116 [27]): inactive
Activity (HCT-116 [28]): inactive
Activity (HCT-116 [29]): inactive
Activity (HCT-116 [30]): Dose-Dependent Effect
Activity (HCT-116 [31]): inactive
Activity (HCT-116 [32]): Active
